The list is not random: actives were taken first. Their share in the collection is about 1.5%.
Casp6 inh – inhibitors of human caspase-6; P55212; purified caspase-6, Z-VEID-R110 cleavage fluorescence; inhibition, % at 12.5 µM; hit rate 0.53% among 350,000;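 active = mean inhibition across replicates at least about 35%, with every replicate also reaching that limit, limit read from the data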;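 also: 0% = median of neutral control wells and 100% = no fluorescence left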
NS3 helicase inh – blocks Hepatitis C virus NS3 helicase unwinding | NS3 helicase DNA unwinding, Cy5 molecular beacon fluorescence | inhibition, % at 10.9 µM | hit rate 0.56% among 290,000 | AID 1800;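 active = inhibition above the mean of all tested compounds plus 3 SD, set per campaign, cut at about 35% in these data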;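 also: 0% = DMSO wells and 100% = thioflavine S control wells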
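Compound dosing – single dose, 10.9 µM nominal final, DMSO 0.8% final · System – NS3 helicase fragment of HCV · Buffer or medium – MOPS pH 6.5, MgCl2, DTT, Tween20, BSA · Signal – Cy5 beacon fluorescence read at start and 1 h · Also added – annealed dual-labelled DNA beacon duplex, ATP-started · Schedule – 1 h at 25 °C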
NSD2 inh – NSD2 (human) methyltransferase inhibition | inhibition, % at 12.5 µM | O96028 | hit rate 0.54% among 310,000 | NSD2 peptide methylation, AlphaScreen, 120 min; in the data active = inhibition above about 50%
DNMT1 inh – blocks human DNA methyltransferase DNMT1. DNMT1 molecular beacon, Hinp1I cleavage, fluorescence. hit rate 0.83% among 360,000. inhibition (reported as % activation of signal), % at 10 µM. AID 588458; in the data active = inhibition above about 50%
Target sequence (P26358 504-1616 limits assumed): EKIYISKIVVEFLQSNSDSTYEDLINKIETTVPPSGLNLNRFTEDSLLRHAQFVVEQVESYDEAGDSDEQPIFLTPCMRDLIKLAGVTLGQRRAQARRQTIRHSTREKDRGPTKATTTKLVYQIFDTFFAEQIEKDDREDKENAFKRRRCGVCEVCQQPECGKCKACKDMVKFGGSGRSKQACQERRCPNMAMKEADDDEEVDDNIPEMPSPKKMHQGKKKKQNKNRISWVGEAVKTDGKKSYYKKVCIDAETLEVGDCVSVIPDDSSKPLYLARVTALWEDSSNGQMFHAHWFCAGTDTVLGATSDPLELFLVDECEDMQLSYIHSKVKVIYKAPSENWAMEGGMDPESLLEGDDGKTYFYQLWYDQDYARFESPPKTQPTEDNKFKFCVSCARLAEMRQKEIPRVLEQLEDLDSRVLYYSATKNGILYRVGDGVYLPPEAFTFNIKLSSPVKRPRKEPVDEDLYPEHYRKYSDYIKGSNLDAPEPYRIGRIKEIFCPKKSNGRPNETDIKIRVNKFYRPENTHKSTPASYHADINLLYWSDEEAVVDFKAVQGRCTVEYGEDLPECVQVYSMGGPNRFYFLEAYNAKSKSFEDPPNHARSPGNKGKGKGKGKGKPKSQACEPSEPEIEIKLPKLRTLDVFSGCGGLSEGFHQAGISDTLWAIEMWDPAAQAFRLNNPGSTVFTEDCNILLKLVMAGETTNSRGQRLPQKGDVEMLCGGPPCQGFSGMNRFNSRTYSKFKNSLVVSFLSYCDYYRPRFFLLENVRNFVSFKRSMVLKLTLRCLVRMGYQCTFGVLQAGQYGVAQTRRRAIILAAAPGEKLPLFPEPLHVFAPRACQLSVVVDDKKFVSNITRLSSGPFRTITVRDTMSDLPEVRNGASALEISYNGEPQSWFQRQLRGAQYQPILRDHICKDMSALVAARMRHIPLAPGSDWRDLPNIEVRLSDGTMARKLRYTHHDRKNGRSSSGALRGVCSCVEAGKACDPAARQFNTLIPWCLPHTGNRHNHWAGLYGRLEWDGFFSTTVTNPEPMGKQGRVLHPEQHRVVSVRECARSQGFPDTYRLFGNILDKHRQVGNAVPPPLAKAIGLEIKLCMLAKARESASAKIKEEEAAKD
Beacon interf DR – counter-screen for DNMT1 inhibitors: spectral interference, dose response | shares compounds with DNMT1 inh | molecular beacon fluorescence | IC50, µM | 200 tested, under 10 active | AID 602382
DNMT1 confirm – DNMT1 inhibition confirmation, single concentration. shares compounds with DNMT1 inh. DNMT1 molecular beacon HinP1I cleavage, fluorescence. inhibition, % at 10 µM. hit rate 8% among 2,300;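 active = average inhibition of at least 30% in the single-concentration confirmation test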
DNMT1 interf – counter-screen for DNMT1 inhibitors: spectral interference; activation (fluorescence interference), % at 10 µM; hit rate 1% among 2,300; DNMT1 molecular beacon spectral interference counterscreen, fluorescence 485/520; shares compounds with DNMT1 inh;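 active = activation of at least 30% at 10 µM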;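 also: DNMT1 catalytic domain with a HinP1I cleavage step and a FAM/dabcyl DNA beacon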
CASP1 counter – selectivity counter-screen: inhibitors of human caspase-1; shares compounds with Casp6 inh; purified caspase-1, Z-YVAD-R110 cleavage fluorescence; activity change, negative = inhibition, % at 35 µM; 100 tested, under 10 active; AID 743289;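 active = compounds lowering fluorescence whose fitted half-maximal concentration is no more than twice their top tested dose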
Alpha artifact – AlphaScreen assay artifact in NSD2 counter-screen; shares compounds with NSD2 inh; AlphaScreen artifact counterscreen, preloaded methylated H4 peptide; AC35, µM (doses to about 10 µM), inactives show top-dose activity change, negative = signal loss; hit rate 9.4% among 1,500; AID 1053174
Starred values were filed as active, the others as inactive; . = no result shown. Unless noted, no rule for the calls is given here.

SMILES	Casp6 inh	NS3 helicase inh	NSD2 inh	DNMT1 inh	DNMT1 confirm	DNMT1 interf	others
O=c1[nH]c(=O)n(Cc2ccco2)c(O)c1C=NCc1cccs1	.	2.1	3.1	15.2	.	.
COC(=O)[C@H]1[C@H](CO)[C@H]2Cn3c(ccc(-c4ccc(F)cc4)c3=O)[C@@H]1N2Cc1ccccc1	1.3	.	.	.	.	.
Cc1cc(/C=C2\C(=O)NC(=O)N(Cc3ccccc3Cl)C2=O)c(C)n1-c1ccc(C(=O)O)cc1	47.8*	32.1	58.0*	70.9*	.	.	Alpha artifact=-8.3%
COC(=O)C1=C(c2ccc(S(C)(=O)=O)cc2)C[C@@H]2CC[C@H]1N2C(=O)N1CCOCC1	2.7	.	.	67.3*	1.4	-0.4
CC(C)OCCCNC(=O)c1c(N)n(Cc2cccs2)c2nc3ccccc3nc12	.	-8.4	2.0	31.9	.	.
Cc1ccc(S(=O)(=O)Cc2ccc(C(=O)N3CCC4(CC3)OCCO4)o2)cc1	.	5.0	14.9	58.4*	1.4	2.8
O=C(Cc1ccccn1)N1CCCCN2[C@@H](CO)[C@H](c3ccc(C#Cc4ccccc4)cc3)[C@@H]2C1	-3.8	.	.	.	.	.
CC(N)Cc1c[nH]c2ccc(O)cc12 (stereo not drawn)	-2.6	.	.	75.5*	0.6	3.2
COc1cc2c(cc1OC)-c1c(OC)c(OC)cc3c1[C@H](C2)N(C)CC3	58.4*	4.6	.	16.4	.	.	CASP1 counter=3.0
Cn1cccc1/C=C1\C(=O)NC(=O)N(Cc2ccco2)C1=O	.	23.9	24.0	104.0*	19.5	1.7
c1cc(-c2ccc(C3[C@H]4CNC[C@@H]3N4CC3CC3)cc2)ccn1 (stereo partly drawn)	-0.4	.	.	.	.	.
C[C@H]1CN([C@@H](C)CO)C(=O)c2c(c3ccccc3n2C)-c2ccccc2CO[C@H]1CN(C)C(=O)Oc1ccccc1	-1.4	.	.	.	.	.
CCN1[C@@H]2c3ccc(-c4cccc(C(=O)N(C)C)c4)c(=O)n3C[C@H]1[C@H](CO)[C@H]2C(=O)OC	-2.2	.	.	.	.	.
CCC(C)N1C(=O)/C(=C\c2cc3c4c(c2)CCCN4CCC3)C(=O)NC1=S (stereo not drawn)	2.6	-9.2	22.2	2.0	.	.
O=C1CC(N2CCC(n3c(=O)[nH]c4ccccc43)CC2)C(=O)N1c1ccc(F)cc1 (stereo not drawn)	.	-2.9	-0.8	61.0*	0.1	2.4
Cc1cc(/C=C2\C(=O)NC(=O)N(Cc3ccco3)C2=O)c(C)n1-c1ccc(O)cc1	69.0*	16.6	8.3	72.5*	5.7	2.2
CC(C)NC(=O)N1[C@@H]2c3ccc(-c4cccc(C(=O)N(C)C)c4)c(=O)n3C[C@H]1[C@H](CO)[C@H]2C(=O)O	-0.6	.	.	.	.	.
Cc1cc(/C=C2\C(=O)NC(=O)N(Cc3ccco3)C2=O)c(C)n1-c1ccc(C(=O)O)cc1	70.6*	24.5	.	86.3*	7.7	-1.3
C[C@]12CC[C@@H](O)CC1=CCC1C2CC[C@@]2(C)C1CC[C@@H]2N (stereo partly drawn)	-3.9	.	0.9	81.3*	0.6	2.1
C=CCN1C(=O)/C(=C/c2ccc3c(c2)CCCN3CCC)C(=O)NC1=S	.	5.5	26.9	2.1	.	.
OCCNc1c2c(nc3ccccc13)CCCC2	.	2.6	-0.1	1.4	.	.
COC(=O)c1c(N)n(Cc2ccc(OC)cc2)c2nc3ccccc3nc12	.	-4.4	-2.1	69.7*	0.9	-0.3
COC(=O)[C@H]1[C@H](CO)[C@H]2Cn3c(ccc(/C=C/c4ccccc4)c3=O)[C@@H]1N2C(=O)C1CC1	3.3	.	.	.	.	.
COC(=O)[C@@H]1[C@@H](CO)[C@@H]2Cn3c(ccc(-c4ccccc4F)c3=O)[C@H]1N2Cc1ccncc1	-0.7	.	.	.	.	.
Clc1ccc(-c2nc3ccc(Cl)cn3c2CN2CCCCC2)cc1	-1.1	-8.5	-2.5	3.9	.	.
SMILES	Casp6 inh	NS3 helicase inh	NSD2 inh	DNMT1 inh	DNMT1 confirm	DNMT1 interf	others
Cc1ccc(/C=C2/C(=O)NC(=O)N(Cc3ccc(F)cc3)C2=O)o1	4.4	25.3	4.8	.	.	.
CN1CCc2nc(SCc3cccc(Br)c3)c(C#N)cc2C1	-0.8	-32.8	1.6	69.7*	2.5	4.1
C[C@]12CCC(OC(=O)CCC(=O)O)CC1=CCC1C2CC[C@]2(C)C(=O)CCC12 (stereo partly drawn)	0.4	6.8	-3.2	91.1*	3.6	3.8
O=C(O)[C@H]1[C@H](CO)[C@H]2Cn3c(ccc(-c4ccccc4)c3=O)[C@@H]1N2C(=O)C1CCCCC1	-0.6	.	.	.	.	.
O=C(Cc1ccccc1)N1CCCCN2[C@@H](CO)[C@H](c3ccc(C#CC4(O)CCCC4)cc3)[C@@H]2C1	0.1	.	.	.	.	.
Clc1ccc(-c2nc3ccc(Cl)cn3c2CN2CCOCC2)cc1	.	-8.1	1.8	73.3*	1.9	5.1
Cc1cc(/C=C2\C(=O)NC(=O)N(Cc3ccccc3)C2=O)c(C)n1-c1ccc(Cl)c(C(=O)O)c1	66.1*	17.4	137.1*	103.2*	72.5*	-1.3	Beacon interf DR=>99;Alpha artifact=-11.2%
CCN(C(=O)COC(=O)Cc1ccccc1)c1c(N)n(Cc2ccccc2)c(=O)[nH]c1=O	-1.2	.	0.5	86.5*	4.1	2.7
CN1CCN(c2ccc(N)cc2Cl)CC1	-42.4	-9.7	77.0*	-18.6	.	.	Alpha artifact=-14.4%
CC1=C2C[C@H]3[C@@H](CC=C4C[C@@H](O)CC[C@@]43C)[C@@H]2CC[C@]12O[C@@H]1C[C@H](C)CN[C@@H]1C2C (stereo partly drawn)	-4.0	.	.	.	.	.
COc1ccc(Cn2c(N)c(C(=O)NCc3ccco3)c3nc4ccccc4nc32)cc1OC	.	19.2	-9.1	86.7*	9.9	8.5
CCN1C(=O)/C(=C/c2ccc3c(c2)CCN3CCCCl)C(=O)NC1=S	17.1	16.0	11.9	101.6*	14.1	5.7
COCCOC(=O)c1c(N)n(Cc2ccco2)c2nc3ccccc3nc12	.	6.9	24.2	66.3*	0.5	1.6
Nc1c(C(=O)OCC2CCCO2)c2nc3ccccc3nc2n1Cc1cccs1 (stereo not drawn)	.	-5.5	-11.4	73.4*	0.2	1.9
COC(=O)[C@H]1[C@H](CO)[C@H]2Cn3c(ccc(C4=CCCC4)c3=O)[C@@H]1N2CC1CCCC1	-0.1	.	.	.	.	.
O=C(CCc1nc(-c2ccccc2F)no1)N1CCC2(CC1)OCCO2	.	-0.7	.	57.9*	0.4	0.0
O=C1NC(=S)N(C2CC2)C(=O)/C1=C/c1ccc2c(c1)CCN2CCCCl	.	35.7	19.0	87.5*	10.6	1.7
COc1ccc(N2C(=O)/C(=C/c3ccc(C)o3)C(=O)NC2=S)cc1	40.0*	-1.6	36.9	87.0*	11.2	-0.7
COC(=O)[C@@H]1[C@@H](CO)[C@@H]2Cn3c(ccc(-c4ccc(F)cc4)c3=O)[C@H]1N2Cc1ccccc1	-1.0	.	.	.	.	.
